From publication PMC4206749 (Toxicological Research, 2014)

Key:
[1] = system: S. typhimurium strains (TA98, TA100, TA1535, and TA1537) or E. coli strain (WP2 uvrA); assay: Bacterial reverse mutation assay, all five tester strains; format: cell-based, Salmonella typhimurium, Escherichia coli
Procedure, shortened: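 Pre-incubation Ames test per OECD 471 with S. typhimurium TA98, TA100, TA1535, TA1537 and E. coli WP2 uvrA. Bacteria plus test compound in DMSO (DMSO as negative control), with S9 mix (10% S9 plus cofactors) or 0.1 M phosphate buffer pH 7.4, were incubated 20 min at 37℃ shaking. Plated in histidine/biotin or tryptophan top agar, incubated 48 hr at 37℃, revertants counted. Triplicate plates; dose ratio about 2.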

[2] = system: 2 Gy irradiated Chinese hamster ovary (CHO)-K1 cells; settings: 2 Gy irradiated CHO-K1 cells; cited from earlier work
[3] = system: L5178Y Tk^+/− mouse lymphoma cells; assay: Cytotoxicity assay; format: cell-based
[4] = system: Salmonella typhimurium strain TA1537; assay: Bacterial reverse mutation assay; format: cell-based
[5] = system: L5178Y Tk^+/− mouse lymphoma cells; assay: In vitro comet assay; format: cell-based; settings: 4 hr
[6] = system: Salmonella typhimurium strain TA1535; assay: Bacterial reverse mutation assay; format: cell-based
[7] = system: CHL cells; assay: Cytotoxicity assay; format: cell-based, Chinese hamster; settings: 7.81 to 1,000 μg/ml, 24 hr treatments
Procedure, shortened: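 MTT viability test. Cells were seeded at 1 × 10^4 per well overnight, then exposed 24 hr to test compound; CHL range 7.81 to 1,000 μg/ml. MTT was added at 0.5 mg/ml final for 4 hr at 37℃, followed by DMSO lysis and absorbance at 550 nm. Values are percent of untreated control, with triplicate samples in three independent experiments; IC50 was calculated for CHL.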

SMILES: Oc1ccc(-c2ccc3cc(O)ccc3c2)c(O)c1 [HS-1793, 4-(6-hydroxy-2-naphthyl)-1,3-benzenediol]
- HS-1793 related toxicity (reduced revertant numbers and/or thinning of the background lawn) ([1]; 5,000 μg/plate, absence or presence of S9 metabolic activation): not observed
- Revertant frequencies compared to concurrent vehicle control ([1]; any dose (78.1~5,000 μg/plate), any tester strain, with or without the S9 mix): No increases in revertant frequencies
- ROS and cellular DNA damage [2]: significantly decreased
- Cell viability (MTT) ([3]; 62.5 μg/ml for 4 hr): no reduction of viable cell numbers > 70%
- Cell viability (dose-range study) ([3]; 24 hr treatments): decreased in dose dependent manner
- Number of reverse mutants/plate (Mean ± SD) ([4]; TA1537, with S9 activation, 78.1 μg/plate): 16 ± 2 reverse mutants/plate
- Number of reverse mutants/plate (Mean ± SD) ([4]; TA1537, with S9 activation, 156.3 μg/plate): 14 ± 2 reverse mutants/plate
- Number of reverse mutants/plate (Mean ± SD) ([4]; TA1537, with S9 activation, 312.5 μg/plate): 15 ± 5 reverse mutants/plate
- Number of reverse mutants/plate (Mean ± SD) ([4]; TA1537, with S9 activation, 625 μg/plate): 14 ± 2 reverse mutants/plate
- Number of reverse mutants/plate (Mean ± SD) ([4]; TA1537, with S9 activation, 1,250 μg/plate): 14 ± 1 reverse mutants/plate
- Number of reverse mutants/plate (Mean ± SD) ([4]; TA1537, with S9 activation, 2,500 μg/plate): 16 ± 3 reverse mutants/plate
- Number of reverse mutants/plate (Mean ± SD) ([4]; TA1537, with S9 activation, 5,000 μg/plate): 15 ± 2 reverse mutants/plate
- Number of reverse mutants/plate (Mean ± SD) ([4]; TA1537, without S9 activation, 78.1 μg/plate): 14 ± 2 reverse mutants/plate
- Number of reverse mutants/plate (Mean ± SD) ([4]; TA1537, without S9 activation, 156.3 μg/plate): 17 ± 6 reverse mutants/plate
- Number of reverse mutants/plate (Mean ± SD) ([4]; TA1537, without S9 activation, 312.5 μg/plate): 13 ± 4 reverse mutants/plate
- Number of reverse mutants/plate (Mean ± SD) ([4]; TA1537, without S9 activation, 625 μg/plate): 14 ± 3 reverse mutants/plate
- Number of reverse mutants/plate (Mean ± SD) ([4]; TA1537, without S9 activation, 1,250 μg/plate): 15 ± 6 reverse mutants/plate
- Number of reverse mutants/plate (Mean ± SD) ([4]; TA1537, without S9 activation, 2,500 μg/plate): 18 ± 1 reverse mutants/plate
- Number of reverse mutants/plate (Mean ± SD) ([4]; TA1537, without S9 activation, 5,000 μg/plate): 13 ± 2 reverse mutants/plate
- % DNA in tail ([5]; S9 Mix (+), 3.9 μg/ml): 0.98 ± 0.13%
- Olive moment ([5]; S9 Mix (+), 3.9 μg/ml): 0.41 ± 0.04 μm
- Tail length ([5]; S9 Mix (+), 3.9 μg/ml): 0.86 ± 0.04 μm
- Tail moment ([5]; S9 Mix (+), 3.9 μg/ml): 0.04 ± 0.01 μm
- % DNA in tail ([5]; S9 Mix (+), 7.8 μg/ml): 1.16 ± 0.08%
- Olive moment ([5]; S9 Mix (+), 7.8 μg/ml): 0.56 ± 0.06 μm
- Tail length ([5]; S9 Mix (+), 7.8 μg/ml): 0.95 ± 0.13 μm
- Tail moment ([5]; S9 Mix (+), 7.8 μg/ml): 0.06 ± 0.01 μm
- % DNA in tail ([5]; S9 Mix (+), 15.5 μg/ml): 1.42 ± 0.16%
- Olive moment ([5]; S9 Mix (+), 15.5 μg/ml): 0.78 ± 0.12 μm
- Tail length ([5]; S9 Mix (+), 15.5 μg/ml): 1.04 ± 0.06 μm
- Tail moment ([5]; S9 Mix (+), 15.5 μg/ml): 0.13 ± 0.02 μm
- % DNA in tail ([5]; S9 Mix (+), 31 μg/ml): 1.58 ± 0.11%
- Olive moment ([5]; S9 Mix (+), 31 μg/ml): 0.80 ± 0.17 μm
- Tail length ([5]; S9 Mix (+), 31 μg/ml): 1.17 ± 0.07 μm
- Tail moment ([5]; S9 Mix (+), 31 μg/ml): 0.09 ± 0.02 μm
- % DNA in tail ([5]; S9 Mix (+), 62 μg/ml): 1.65 ± 0.09%
- Olive moment ([5]; S9 Mix (+), 62 μg/ml): 0.85 ± 0.15 μm
- Tail length ([5]; S9 Mix (+), 62 μg/ml): 1.20 ± 0.03 μm
- Tail moment ([5]; S9 Mix (+), 62 μg/ml): 0.15 ± 0.01 μm
- % DNA in tail ([5]; S9 Mix (−), 3.9 μg/ml): 0.93 ± 0.21%
- Olive moment ([5]; S9 Mix (−), 3.9 μg/ml): 0.42 ± 0.03 μm
- Tail length ([5]; S9 Mix (−), 3.9 μg/ml): 1.49 ± 0.36 μm
- Tail moment ([5]; S9 Mix (−), 3.9 μg/ml): 0.03 ± 0.01 μm
- % DNA in tail ([5]; S9 Mix (−), 7.8 μg/ml): 1.09 ± 0.37%
- Olive moment ([5]; S9 Mix (−), 7.8 μg/ml): 0.62 ± 0.05 μm
- Tail length ([5]; S9 Mix (−), 7.8 μg/ml): 1.98 ± 0.27 μm
- Tail moment ([5]; S9 Mix (−), 7.8 μg/ml): 0.07 ± 0.02 μm
- % DNA in tail ([5]; S9 Mix (−), 15.5 μg/ml): 1.61 ± 0.49%
- Olive moment ([5]; S9 Mix (−), 15.5 μg/ml): 0.75 ± 0.07 μm
- Tail length ([5]; S9 Mix (−), 15.5 μg/ml): 2.11 ± 0.41 μm
- Tail moment ([5]; S9 Mix (−), 15.5 μg/ml): 0.13 ± 0.03 μm
- % DNA in tail ([5]; S9 Mix (−), 31 μg/ml): 2.13 ± 0.36%
- Olive moment ([5]; S9 Mix (−), 31 μg/ml): 0.98 ± 0.09 μm
- Tail length ([5]; S9 Mix (−), 31 μg/ml): 2.75 ± 0.37 μm
- Tail moment ([5]; S9 Mix (−), 31 μg/ml): 0.16 ± 0.03 μm
- % DNA in tail ([5]; S9 Mix (−), 62 μg/ml): 2.52 ± 0.34%
- Olive moment ([5]; S9 Mix (−), 62 μg/ml): 1.01 ± 0.07 μm
- Tail length ([5]; S9 Mix (−), 62 μg/ml): 2.82 ± 0.46 μm
- Tail moment ([5]; S9 Mix (−), 62 μg/ml): 0.21 ± 0.05 μm
- % DNA in the tail, tail length, TM, or OM versus vehicle ([5]; presence or absence of metabolic activation): No significant differences
- Number of reverse mutants/plate (Mean ± SD) ([6]; TA1535, with S9 activation, 78.1 μg/plate): 24 ± 3 reverse mutants/plate
- Number of reverse mutants/plate (Mean ± SD) ([6]; TA1535, with S9 activation, 156.3 μg/plate): 22 ± 3 reverse mutants/plate
- Number of reverse mutants/plate (Mean ± SD) ([6]; TA1535, with S9 activation, 312.5 μg/plate): 23 ± 4 reverse mutants/plate
- Number of reverse mutants/plate (Mean ± SD) ([6]; TA1535, with S9 activation, 625 μg/plate): 21 ± 4 reverse mutants/plate
- Number of reverse mutants/plate (Mean ± SD) ([6]; TA1535, with S9 activation, 1,250 μg/plate): 21 ± 3 reverse mutants/plate
- Number of reverse mutants/plate (Mean ± SD) ([6]; TA1535, with S9 activation, 2,500 μg/plate): 20 ± 2 reverse mutants/plate
- Number of reverse mutants/plate (Mean ± SD) ([6]; TA1535, with S9 activation, 5,000 μg/plate): 21 ± 6 reverse mutants/plate
- Number of reverse mutants/plate (Mean ± SD) ([6]; TA1535, without S9 activation, 78.1 μg/plate): 15 ± 2 reverse mutants/plate
- Number of reverse mutants/plate (Mean ± SD) ([6]; TA1535, without S9 activation, 156.3 μg/plate): 17 ± 2 reverse mutants/plate
- Number of reverse mutants/plate (Mean ± SD) ([6]; TA1535, without S9 activation, 312.5 μg/plate): 18 ± 2 reverse mutants/plate
- Number of reverse mutants/plate (Mean ± SD) ([6]; TA1535, without S9 activation, 625 μg/plate): 17 ± 5 reverse mutants/plate
- Number of reverse mutants/plate (Mean ± SD) ([6]; TA1535, without S9 activation, 1,250 μg/plate): 17 ± 2 reverse mutants/plate
- Number of reverse mutants/plate (Mean ± SD) ([6]; TA1535, without S9 activation, 2,500 μg/plate): 18 ± 4 reverse mutants/plate
- Number of reverse mutants/plate (Mean ± SD) ([6]; TA1535, without S9 activation, 5,000 μg/plate): 17 ± 3 reverse mutants/plate
- Cell viability (MTT) [7]: decreased in dose dependent manner
